Most compounds without a hit are left out; they make up all but 1.5% or so of the library.
core dimer inh = HCV core protein dimerization inhibition. TR-FRET GST/Flag-core106 dimerization, 1536-well. inhibition, % at 5 µM. actives 0.33% (n = 300,000);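 active = inhibition above the mean of all tested compounds plus 3 SD, set per screening campaign, cut at about 45% in these data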
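System: GST/Flag-tagged HCV core106 proteins. Incubation: compound-protein-antibody incubation 4 h at 22.5 °C. Technique: HTRF with 340 nm excitation, 617/671 nm emission. Medium: KF-containing HEPES buffer, pH 7.45, DTT, CHAPS, BSA. Read-out: inhibition (%) from 671 over 617 nm ratio. Also added: Eu(K)-anti-GST 90 ng/mL plus XL665-anti-Flag 1 µg/mL.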
NRP1-CendR mod = NRP-1/CendR interaction modulation; O14786; FAM-RPARPAR peptide binding to NRP-1, fluorescence polarization; inhibition, % at 25 µM; actives 0.85% (n = 360,000); AID 602438;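 active = inhibition or corrected inhibition above about 18%, plus a signal ratio from 0.5 to 1.5, limit read from the data, passing the limit was not always enough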
MEX-5 binding = C. elegans MEX-5 TCR-2 RNA binding activity. MEX-5/FITC-TCR2 RNA binding, fluorescence polarization; active compounds read low. activity score (negative = inhibition of binding), % at 10 µM. actives 0.38% (n = 300,000);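 active = inhibition past about -25% in most replicates, and total fluorescence under double the plate's negative control median, limit read from the data; inconclusive = replicates evenly split on the limit, or fluorescence at least double controls; inactive = too little inhibition in most replicates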;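 also: 0% = DMSO and -100% = 5 µM competing unlabeled TCR2 RNA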
Target sequence (Q9XUB2 whole entry, looked up): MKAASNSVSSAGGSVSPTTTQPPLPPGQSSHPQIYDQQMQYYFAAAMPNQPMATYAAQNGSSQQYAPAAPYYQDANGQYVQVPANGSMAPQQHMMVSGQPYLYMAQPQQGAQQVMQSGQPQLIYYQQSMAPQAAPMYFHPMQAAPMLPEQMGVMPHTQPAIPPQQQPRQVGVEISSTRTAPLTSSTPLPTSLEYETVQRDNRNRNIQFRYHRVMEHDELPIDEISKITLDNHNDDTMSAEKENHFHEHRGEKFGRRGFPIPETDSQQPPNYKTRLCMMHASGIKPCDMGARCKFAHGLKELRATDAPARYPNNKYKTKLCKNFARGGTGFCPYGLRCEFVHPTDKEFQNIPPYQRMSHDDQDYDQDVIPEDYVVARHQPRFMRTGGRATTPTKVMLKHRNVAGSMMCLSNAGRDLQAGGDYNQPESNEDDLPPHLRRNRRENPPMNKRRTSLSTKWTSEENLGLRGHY
DNA FID counter = counter-screen for HCV NS3 helicase inhibitors: DNA intercalator displacement | actives 0.17% (n = 290,000) | DNA fluorescent intercalator displacement, fluorescence | inhibition, % at 7.9 µM; in the data active = inhibition above about 37%;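 also: 0% = vehicle and 100% = reference compound; higher means more ethidium bromide displaced from hairpin DNA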
An asterisk follows results filed as active; ? = inconclusive; . = no result shown.

SMILES	core dimer inh	NRP1-CendR mod	MEX-5 binding	DNA FID counter
OCC[C@@H]1C[C@@H](O)[C@H](O)[C@@]2(CCCc3ccccc3O2)O1	-14	25*	3	-6
COc1ccc(-c2cc(C(=O)N/N=C/c3ccc(OC)c(COCC(F)(F)C(F)F)c3)c3ccccc3n2)c(OC)c1	58*	0	2	-11
COc1cccc(NC(=O)CN(C)C(=O)c2cccc(NS(=O)(=O)c3ccccc3)c2)c1	.	30*	.	.
CC1CCc2nn(CC(=O)NCCCN3CCCC3=O)cc2C1 (stereo unspecified)	-4	-8	2	.
O=C(NCc1ccco1)c1[nH]c(C(F)(F)F)nc1-c1ccccc1	.	-8	.	.
COc1ccc(-c2cc(NC(C)=O)c3ncc(-c4ccccc4)n3c2)c(OC)c1	.	3	.	.
COC(=O)c1c(N)[nH]c(C(=O)c2ccccc2)c1-c1ccc(Br)cc1	.	15	.	.
O=C(NCC(=O)N1CCCC1)c1ccccc1F	12	-10	-1	-3
CCOc1ccc(CCN2C(=S)N([C@@H](CC(C)C)CN3CCC[C@@H]3CN3C(=S)NC[C@@H]3CC(C)C)C[C@@H]2Cc2ccc(O)cc2)cc1	.	24*	.	.
COC(=O)c1cccc(NC(=O)c2ccc(S(=O)(=O)N(C)c3ccccc3OC)cc2)c1	.	0	.	.
CC(C)C(=O)N1CCC2(CC1)Oc1ccc(F)cc1C(=O)C21CC(c2ccc(Cl)cc2)=NO1 (stereo unspecified)	2	25*	0	.
O=C(c1ncn(Cc2ccccc2)c1C(=O)N1CCc2ccccc2C1)N1CCc2ccccc2C1	.	30*	.	.
C=CCNC(=O)c1onc(CSc2ccccc2)c1C(=O)NCC=C	-8	7	1	.
Oc1cccc(/C=N/N2CCCCC2)c1O	-2	6	-7	-10
COc1ccc(C(C)(O)c2nc(-c3cccc(O)c3)cs2)cc1 (stereo unspecified)	.	8	.	.
O=[N+]([O-])c1ccc(N=Nc2ccc(O)c3ccccc23)cc1	.	-53	.	.
C=C(C)[C@@H]1C2=CC(C(=O)OC)=C(C[C@H](C(=C)C)[C@H]3O[C@H]3C3=C[C@H]1OC3=O)O2	.	-1	.	.
COC(=O)CCCC1=CC2=C(c3ccccc3)C(=O)C(C)(OC(=O)C3CCCC3)C(=O)C2=CN1CC(C)C (stereo unspecified)	-15	28*	-5	.
COc1cccc(C(C)(O)c2nc(-c3cccc(C#N)c3)cs2)c1 (stereo unspecified)	.	2	.	.
Cc1cc2nc3ccc(N(C)C)cc3nc2cc1N	-11	44	-28*	.
O=C(COC(=O)c1ccc2c(c1)C(=O)N(Cc1ccncc1)C2=O)Nc1ccccc1[N+](=O)[O-]	54*	7	0	-22
CCCCc1ccc(/C=C2\C(=O)ON=C2c2ccccc2)s1	3	5	-33*	-31
COc1cc2cc(Oc3ccc4ccc(=O)oc4c3)c(=O)oc2cc1OC(=O)/C=C/c1ccccc1	12	27*	1	.
O=C(Nc1ccccc1)Nc1nnc(-c2ccccc2)o1	-4	40*	-1	-3
C=CCn1c(SCC(=O)c2ccc(CNC(C)=O)o2)nc2ccccc2c1=O	49*	-18	-3	-25
SMILES	core dimer inh	NRP1-CendR mod	MEX-5 binding	DNA FID counter
COc1cc2cnncc2cc1OC	5	-3	2	-1
Cc1[nH][nH]c(=O)c1C(c1ccc(-c2ccc(Cl)cc2Cl)o1)c1c(C)[nH][nH]c1=O	.	.	.	-7
CC(=O)NNC(=O)c1sc(=S)n2c1[nH]c(=O)c1sccc12	-17	-17	-49*	-1
O=C(c1ccco1)N1CCN(C(=O)c2cc(-c3ccccn3)nc3ccc(Cl)cc23)CC1	76*	2	-12	-23
Cc1cc(NC(=O)COC(=O)C2CCN(S(=O)(=O)c3ccccc3)CC2)c([N+](=O)[O-])cc1C	18	23*	-2	-16
O=C(Nc1ccc2c(c1)OCCO2)C1c2ccccc2OCC(=O)N1CCc1ccccc1 (stereo unspecified)	.	-5	.	.
CC(=O)c1ccc(-c2ccc(/C=C(/Sc3n[nH]c(C)n3)C(=O)O)o2)cc1	-21	-153	-35*	-14
Cc1ccc(C2(c3noc(CN(C)CCCN4CCOCC4)n3)CCCC2)cc1	-2	.	1	-2
CC1(C(=O)NS(=O)(=O)c2ccc3c(c2)CCO3)CCN1C(=O)c1ccccc1CCc1ccccc1 (stereo unspecified)	.	-12	.	.
CC(C)NC(=S)N/N=C/c1cccnc1	-2	37*	0	0
CC1=C/C(=C(\c2cc(C)c(O)c(Br)c2)c2ccccc2S(=O)(=O)O)C=C(Br)C1=O	-183	46*	2	-7
Cc1ccc(S(=O)(=O)N(C)c2ccc(C(=O)NCC(c3ccco3)N3CCCC3)cc2)cc1 (stereo unspecified)	.	-12	.	.
CCOC(=O)c1ccc(-c2c(-c3cc(OC)c(OC)c(OC)c3)noc2C)cc1F	-17	25*	0	-41
CCC(c1nnnn1C1CCCCC1)N(Cc1ccco1)Cc1cc2ccc(OC)cc2[nH]c1=O (stereo unspecified)	.	29*	.	-1
CCc1ccc(NC(=O)N(CCCN2CCOCC2)C(C)c2cc3cccc(OC)c3o2)cc1 (stereo unspecified)	7	37*	-1	18
COc1ccc(C2/C=C\CN(C(=O)C3CCCC3)CC(=O)N2Cc2ccc(F)cc2)cc1 (stereo unspecified)	10	12	-1	.
O=C(Nc1ccc(Nc2ccncc2)cc1)c1ccc(Nc2ccnc3ccc([N+](=O)[O-])cc23)cc1[N+](=O)[O-]	62*	5	-1	32
COC(=O)c1ccc2c(c1)c(-c1ccccc1)c(-c1ccccc1)n2C	.	32*	.	.
N=NC(=O)c1ccccc1Nc1c(O)[nH]c2ccccc12	.	-19	.	.
CCCCC1=CC2=CC(=O)C(C)(OC(=O)CC)C(=O)C2=CO1 (stereo unspecified)	18	-30	-23	.
CC1(C)CC(=O)C=C(c2ccc(-c3cccc4c3sc3ccccc34)cc2)C1=O	.	-8	.	.
CCc1nc2c(OCC(=O)c3ccc(F)cc3)cccn2c1N(C)C(=O)C(C)C	.	-10	.	.
COc1cccc(CN2CCC(C)(Oc3cccc(Cl)c3)C2)c1OC (stereo unspecified)	.	-3	.	.
COc1ccccc1N(C)S(=O)(=O)c1ccc(C(=O)NCC(C)C)cc1	0	6	-1	-17
COc1ccc2[nH]c(=O)c(CN(C3CCCCC3)C(c3nnnn3Cc3ccco3)C(C)C)cc2c1 (stereo unspecified)	70*	-188	3	-26
SMILES	core dimer inh	NRP1-CendR mod	MEX-5 binding	DNA FID counter
N#CC(=C(c1ccccc1)c1ccccc1)c1ccccc1	.	4	.	.
CCOC(=O)C1(C)CCN1C(=O)c1ccc(Cl)nc1 (stereo unspecified)	.	-5	.	.
Cc1cc(O)ccc1-c1cccc2nccn12	.	4	.	.
O=C(NCc1cccc(C(F)(F)F)c1)c1csc([C@H]2C[C@H](O)[C@@H](CO)O2)n1	.	-1	.	.
C=CCN(CC=C)C(=S)Nc1ccc2nsnc2c1	-3	30*	1	-7
C#CCOCCOCCOCCNc1nc(N2CCN(C(=O)[C@H](CCCCN)n3cc(C(N)CO)nn3)CC2)nc(N2CCN(C(=O)[C@H](CCC(=O)O)n3cc(C(N)CC(C)C)nn3)CC2)n1 (stereo partly specified)	.	.	-5	.
